Laboratory results from ChEMBL document CHEMBL4265871, “Novel alkylated azoles as potent antifungals” (Eur J Med Chem, 2017).
Values after ≈ are worked out from the molar mass of the structure shown.

Legend:
in vitro = conditions: mouse, mouse erythrocytes
[1] = Selectivity index, ratio of EC50 for toxicity in human A549 cells to MIC50 for antifungal activity against Candida glabrata ATCC 2001; assay type: cell-based; conditions: read-out: Selectivity Index
Summary of the method: (§1)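 Selectivity index is the EC50 against the mammalian line (A549 or BEAS-2B) divided by the MIC against the given fungal strain.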

[2] = Hemolytic activity in mouse erythrocytes assessed as hemolysis level at 1.95 ug/ml incubated for 1 hr at 37 degC; assay type: ADME, cell-based, Erythrocyte; conditions: read-out: Activity
Summary of the method: (§2)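 Mouse erythrocytes incubated 1 h at 37 °C with test agents over 1.95 to 125 µg/mL. Percent lysis is read for each concentration.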

Pichia kudriavzevii = experiment: Antifungal activity against Candida krusei ATCC 6258 incubated for 48 hrs by modified CLSI M27-A3 protocol based method; assay type: functional; conditions: ATCC 6258, 48 h, read-out: MIC100
Summary of the method: (§3)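 For C. albicans ATCC 10231, C. krusei ATCC 6258 and C. parapsilosis ATCC 22019, MIC-0 was read, meaning complete growth inhibition. For azole controls, MIC-2 (50% growth inhibition) was reported instead. Caspofungin and voriconazole were tested here; other controls came from earlier work.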

[3] = Selectivity index, ratio of […] for toxicity in human A549 cells to MIC50 for antifungal activity against Aspergillus flavus ATCC MYA-3631; assay type: cell-based; conditions: read-out: Selectivity Index
[4] = Selectivity index, ratio of EC50 for toxicity in human A549 cells to MIC50 for antifungal activity against ITC and FLC-resistant Candida albicans ATCC MYA-90819; assay type: cell-based; conditions: read-out: Selectivity Index
Summary of the method: as §1

Candida albicans [5] = experiment: Antifungal activity against ITC and FLC-susceptible Candida albicans ATCC MYA-2310 incubated for 48 hrs by modified CLSI M27-A3 protocol based method; assay type: functional; conditions: ATCC MYA-2310, 48 h
[6] = Selectivity index, ratio of […] for toxicity in human A549 cells to MIC50 for antifungal activity against Aspergillus nidulans ATCC 38163; assay type: cell-based; conditions: read-out: Selectivity Index
[7] = Selectivity index, ratio of […] for toxicity in human BEAS2B cells to MIC50 for antifungal activity against Aspergillus nidulans ATCC 38163; assay type: cell-based; conditions: BEAS-2B cells, read-out: Selectivity Index
[8] = Selectivity index, ratio of EC50 for toxicity in human BEAS2B cells to MIC50 for antifungal activity against ITC and FLC-resistant Candida albicans ATCC MYA-90819; assay type: cell-based; conditions: BEAS-2B cells, read-out: Selectivity Index
Summary of the method: (§4)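 Ratio of the compound's EC50 against BEAS-2B cells to its MIC against the named C. albicans strain. […] For C. albicans strains other than ATCC 10231, trailing growth meant MIC-2 was taken, meaning 50% growth inhibition.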

Aspergillus flavus = experiment: Antifungal activity against Aspergillus flavus ATCC MYA-3631 incubated for 48 hrs by CLSI M38-A2 protocol based method; assay type: functional; conditions: ATCC MYA-3631, 48 h, read-out: MIC100
[9] = Selectivity index, ratio of EC50 for toxicity in human A549 cells to MIC50 for antifungal activity against Candida albicans ATCC 64124; assay type: cell-based; conditions: read-out: Selectivity Index
Summary of the method: as §1

Candida albicans [10] = experiment: Antifungal activity against ITC and FLC-resistant Candida albicans ATCC MYA-90819 incubated for 48 hrs by modified CLSI M27-A3 protocol based method; assay type: functional; conditions: ATCC MYA-90819, 48 h
[11] = Selectivity index, ratio of EC50 for toxicity in human BEAS2B cells to MIC50 for antifungal activity against ITC and FLC-susceptible Candida albicans ATCC MYA-2876; assay type: cell-based; conditions: BEAS-2B cells, read-out: Selectivity Index
Summary of the method: as §4

[12] = Selectivity index, ratio of EC50 for toxicity in human BEAS2B cells to MIC50 for antifungal activity against ITC and FLC-resistant Candida albicans ATCC 1237; assay type: cell-based; conditions: BEAS-2B cells, read-out: Selectivity Index
Summary of the method: as §1

[13] = Hemolytic activity in mouse erythrocytes assessed as hemolysis level at 7.8 ug/ml incubated for 1 hr at 37 degC; assay type: ADME, cell-based, Erythrocyte; conditions: read-out: Activity
Summary of the method: as §2

[14] = Selectivity index, ratio of EC50 for toxicity in human A549 cells to MIC50 for antifungal activity against ITC and FLC-resistant Candida albicans ATCC MYA-1003; assay type: cell-based; conditions: read-out: Selectivity Index
Summary of the method: as §1

[15] = Selectivity index, ratio of EC50 for toxicity in human BEAS2B cells to MIC50 for antifungal activity against ITC and FLC-susceptible Candida albicans ATCC MYA-2310; assay type: cell-based; conditions: BEAS-2B cells, read-out: Selectivity Index
Summary of the method: as §4

Nakaseomyces glabratus = experiment: Antifungal activity against Candida glabrata ATCC 2001 incubated for 48 hrs by modified CLSI M27-A3 protocol based method; assay type: functional; conditions: ATCC 2001, 48 h
[16] = Toxicity in human A549 cells assessed as reduction in cell viability incubated for 24 hrs by resazurin dye based assay
Summary of the method: (§5)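 Toxicity tested in the nucleated lines A549 and BEAS-2B to give EC50 values. Selectivity index is EC50 against the mammalian line divided by the MIC against a given fungal strain.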

[17] = Selectivity index, ratio of […] for toxicity in human A549 cells to MIC50 for antifungal activity against Aspergillus terreus ATCC MYA-3633; assay type: cell-based; conditions: read-out: Selectivity Index
[18] = Selectivity index, ratio of EC50 for toxicity in human A549 cells to MIC50 for antifungal activity against Candida krusei ATCC 6258
[19] = Hemolytic activity in mouse erythrocytes assessed as hemolysis level at 125 ug/ml incubated for 1 hr at 37 degC; assay type: ADME, cell-based, Erythrocyte; conditions: read-out: Activity
Summary of the method: as §2

[20] = Selectivity index, ratio of […] for toxicity in human BEAS2B cells to MIC50 for antifungal activity against Aspergillus terreus ATCC MYA-3633; assay type: cell-based; conditions: BEAS-2B cells, read-out: Selectivity Index
[21] = Selectivity index, ratio of EC50 for toxicity in human A549 cells to MIC50 for antifungal activity against ITC and FLC-susceptible Candida albicans ATCC MYA-2876; assay type: cell-based; conditions: read-out: Selectivity Index
Summary of the method: as §1

[22] = Selectivity index, ratio of EC50 for toxicity in human BEAS2B cells to MIC50 for antifungal activity against Candida krusei ATCC 6258; conditions: BEAS-2B cells
[23] = Toxicity in human BEAS2B cells assessed as reduction in cell viability incubated for 24 hrs by resazurin dye based assay; conditions: BEAS-2B cells
Summary of the method: as §5

Candida albicans [24] = experiment: Antifungal activity against ITC and FLC-resistant Candida albicans ATCC MYA-1003 incubated for 48 hrs by modified CLSI M27-A3 protocol based method; assay type: functional; conditions: ATCC MYA-1003, 48 h
Summary of the method: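 Because these Candida strains show trailing growth, MIC-2 was read, meaning 50% growth inhibition. Caspofungin and voriconazole were tested here; other controls came from earlier work.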

Aspergillus nidulans = experiment: Antifungal activity against Aspergillus nidulans ATCC 38163 incubated for 48 hrs by CLSI M38-A2 protocol based method; assay type: functional; conditions: ATCC 38163, 48 h, read-out: MIC100
[25] = Selectivity index, ratio of EC50 for toxicity in human BEAS2B cells to MIC50 for antifungal activity against Candida albicans ATCC 64124; assay type: cell-based; conditions: BEAS-2B cells, read-out: Selectivity Index
Summary of the method: as §1

Candida parapsilosis = experiment: Antifungal activity against Candida parapsilosis ATCC 22019 incubated for 48 hrs by modified CLSI M27-A3 protocol based method; assay type: functional; conditions: Lodderomyces parapsilosis, ATCC 22019, 48 h; read-out: MIC100
Summary of the method: as §3

[26] = Hemolytic activity in mouse erythrocytes assessed as hemolysis level at 15.6 ug/ml incubated for 1 hr at 37 degC; assay type: ADME, cell-based, Erythrocyte; conditions: read-out: Activity
Summary of the method: as §2

Row | Structure (SMILES) | hemolysis at 1 h, 62.5 ug/ml (in vitro) | selectivity ratio [1] | hemolysis at 1 h, 1.95 ug/ml [2] | MIC (Pichia kudriavzevii) | selectivity ratio [3] | selectivity ratio [4] | MIC50 (Candida albicans [5]) | selectivity ratio [6] | selectivity ratio [7] | selectivity ratio [8] | MIC (Aspergillus flavus) | selectivity ratio [9] | MIC50 (Candida albicans [10]) | selectivity ratio [11] | selectivity ratio [12] | hemolysis at 1 h, 7.8 ug/ml [13] | selectivity ratio [14] | selectivity ratio [15] | MIC50 (Nakaseomyces glabratus) | EC50 at 24 h [16] | further results
1 | CCCCCCC(O)(Cn1cncn1)c1ccc(Cl)cc1Cl (stereo unspecified) | 98% | 10 | 0% | 0.09 µM (≈ 0.0308 µg/mL) | 5 | 10 | 5.7 µM (≈ 1.95 µg/mL) | 42 | 58 | 14 | 11.4 µM (≈ 3.9 µg/mL) | 10 | 5.7 µM (≈ 1.95 µg/mL) | 29 | 14 | 1.6% | 21 | 14 | 5.7 µM (≈ 1.95 µg/mL) | 20 µg/mL (≈ 58.4 µM) | selectivity ratio [17]: 5; selectivity ratio [18]: 667; hemolysis at 1 h, 125 ug/ml [19]: 105%; selectivity ratio [20]: 7; selectivity ratio [21]: 21; selectivity ratio [22]: 933; EC50 at 24 h [23]: 28 µg/mL (≈ 81.8 µM); MIC50 (Candida albicans [24]): 2.8 µM (≈ 0.958 µg/mL); MIC (Aspergillus nidulans): 1.4 µM (≈ 0.479 µg/mL); selectivity ratio [25]: 14; MIC (Candida parapsilosis): < 0.09 µM; hemolysis at 1 h, 15.6 ug/ml [26]: 105%
2 | CCCCCC(O)(Cn1cncn1)c1ccc(F)cc1F (stereo unspecified) | 25.2% | 4 | 0% | 0.81 µM (≈ 0.239 µg/mL) | 2 | 8 | 26.4 µM (≈ 7.8 µg/mL) | 32 | 32 | 8 | 52.8 µM (≈ 15.6 µg/mL) | 4 | 13.2 µM (≈ 3.9 µg/mL) | 4 | 4 | 0% | 16 | 4 | 26.4 µM (≈ 7.8 µg/mL) | > 31.3 µg/mL | selectivity ratio [17]: 1; selectivity ratio [18]: 130; hemolysis at 1 h, 125 ug/ml [19]: 45.4%; selectivity ratio [20]: 1; selectivity ratio [21]: 4; selectivity ratio [22]: 130; EC50 at 24 h [23]: > 31.3 µg/mL; MIC50 (Candida albicans [24]): 6.6 µM (≈ 1.95 µg/mL); MIC (Aspergillus nidulans): 3.3 µM (≈ 0.975 µg/mL); selectivity ratio [25]: 4; MIC (Candida parapsilosis): < 0.1 µM; hemolysis at 1 h, 15.6 ug/ml [26]: 0.9%
3 | CCCCCC(O)(Cn1cncn1)c1ccc(Cl)cc1Cl (stereo unspecified) | 100% | 17 | 0% | 1.5 µM (≈ 0.492 µg/mL) | 8 | 17 | 5.9 µM (≈ 1.94 µg/mL) | 69 | 65 | 16 | 11.9 µM (≈ 3.91 µg/mL) | 17 | 5.9 µM (≈ 1.94 µg/mL) | 32 | 16 | 0% | 34 | 16 | 5.9 µM (≈ 1.94 µg/mL) | 33 µg/mL (≈ 101 µM) | selectivity ratio [17]: 8; selectivity ratio [18]: 69; hemolysis at 1 h, 125 ug/ml [19]: 100%; selectivity ratio [20]: 8; selectivity ratio [21]: 34; selectivity ratio [22]: 65; EC50 at 24 h [23]: > 31.3 µg/mL; MIC50 (Candida albicans [24]): 3 µM (≈ 0.985 µg/mL); MIC (Aspergillus nidulans): 1.5 µM (≈ 0.492 µg/mL); selectivity ratio [25]: 16; MIC (Candida parapsilosis): < 0.09 µM; hemolysis at 1 h, 15.6 ug/ml [26]: 0%
